Data published in ChEMBL document CHEMBL1125226, “Antineoplastic activity of didemnin congeners: nordidemnin and modified chain analogues” (1991).
≈ marks a conversion by molar mass, not a printed value.

Legend:
L1210 [1] = experiment: In vitro cytostatic activity determined on L1210 leukemia cells at 24 hours.; type: functional; conditions: Mus musculus, L1210, 24 h; read-out: ID50 (the source's name)
Outline: (§1)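 Log-phase L1210 cells were seeded at 0.8 × 10⁵ cells/mL in RPMI 1640 with 20% heat-inactivated horse serum, 2 mmol/L L-glutamine, streptomycin and penicillin. Drugs in ethanol (0.5% final) were tested at several concentrations.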

P388 [2] = experiment: Antitumor activity against P388 Leukemia from CDF1 female mice (T/C) as median survival time of treated mice (T) over that of control mice (C) at a dose of 0.75 mg/kg/day; type: functional, Mus musculus
Outline: (§2)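 CDF1 female mice (BALB/c ♀ × DBA/2 ♂) given 10⁶ P388 cells ip on day 0. Drug in 2% methanol given ip on days 1, 5 and 9, 10 mice per group and more controls. Toxicity is survivors on day 5, with weight change between days 1 and 5. Mortality followed 30 days. T/C% is treated over control median survival (NCI method), significant at ≥125%.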

L1210 [3] = experiment: In vitro cytostatic activity determined on L1210 leukemia cells at 48 hours.; type: functional; conditions: Mus musculus, L1210, 48 h; read-out: ID50 (the source's name); outline: as §1
P388 [4] = experiment: Antitumor activity against P388 Leukemia from CDF1 female mice as average weight change of animals between day 1 and day 5 after tumor implementation at a dose of 0.12 mg/kg/day; type: functional, Mus musculus
Outline: (§3)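 P388 leukemia: CDF1 female mice were inoculated ip with 10⁶ cells on day 0. Treatment in 2% methanol was given ip on days 1, 5 and 9, with 10 mice per group and a larger control group. Body weight was recorded on days 1 and 5 post-implant, and the average change was reported.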

P388 [5] = experiment: Antitumor activity against P388 Leukemia from CDF1 female mice as the number of survivors on day 5 at a dose of 0.75 mg/kg/day; type: functional, Mus musculus; outline: as §2
P388 [6] = experiment: Antitumor activity against P388 Leukemia from CDF1 female mice as Median survival time of treated mice at a dose of 0.12 mg/kg/day; type: functional, Mus musculus; outline: as §2
P388 [7] = experiment: Antitumor activity against P388 Leukemia from CDF1 female mice (T/C) as median survival time of treated mice (T) over that of control mice (C) at a dose of 0.12 mg/kg/day; type: functional, Mus musculus; outline: as §2
P388 [8] = experiment: Antitumor activity against P388 Leukemia from CDF1 female mice as average weight change of animals between day 1 and day 5 after tumor implementation at a dose of 0.75 mg/kg/day; type: functional, Mus musculus; outline: as §3
P388 [9] = experiment: Antitumor activity against P388 Leukemia from CDF1 female mice as Median survival time of treated mice at a dose of 0.75 mg/kg/day; type: functional, Mus musculus; outline: as §2

SMILES	IC50 (L1210 [1]) [ng/mL]	T/C (P388 [2]) [%]	IC50 (L1210 [3]) [ng/mL]	Body weight change (P388 [4]) [g]	Toxicity (P388 [5])	median survival time, days (P388 [6])	T/C (P388 [7]) [%]	Body weight change (P388 [8]) [g]	median survival time, days (P388 [9])
COc1ccc(C[C@H]2C(=O)O[C@H](C)[C@H](NC(=O)[C@@H](CC(C)C)N(C)C(=O)C3CCCN3C(=O)[C@H](O)c3ccccc3)C(=O)NC(C(C)C)[C@H](O)CC(=O)O[C@@H](C(C)C)C(=O)[C@H](C)C(=O)N[C@@H](CC(C)C)C(=O)N3CCC[C@H]3C(=O)N2C)cc1 (some centres not stated)	2 (≈ 1.72 nM)	159	1.3 (≈ 1.12 nM)	0.2	1	16	134	-1.5	19
COc1ccc(C[C@H]2C(=O)O[C@H](C)C(NC(=O)[C@H](CC(C)C)N(C)C(=O)C3CCCN3C(=O)[C@@H](C)O)C(=O)NC(C(C)C)[C@H](O)CC(=O)O[C@@H](C(C)C)C(=O)[C@H](C)C(=O)N[C@@H](CC(C)C)C(=O)N3CCC[C@H]3C(=O)N2C)cc1 (some centres not stated)	1260 (≈ 1150 nM)	–	589 (≈ 536 nM)	–	–	–	–	–	–
CCCCCCCCCCCCCCCC(=O)N1CCCC1C(=O)N(C)[C@H](CC(C)C)C(=O)N[C@@H]1C(=O)NC(C(C)C)[C@H](O)CC(=O)O[C@@H](C(C)C)C(=O)[C@H](C)C(=O)N[C@@H](CC(C)C)C(=O)N2CCC[C@H]2C(=O)N(C)[C@@H](Cc2ccc(OC)cc2)C(=O)O[C@@H]1C (some centres not stated)	> 1000	–	> 1000	–	–	–	–	–	–
COc1ccc(C[C@H]2C(=O)O[C@H](C)[C@H](NC(=O)[C@@H](CC(C)C)N(C)C(=O)C3CCCN3C(=O)CCc3ccc(O)cc3)C(=O)NC(C(C)C)[C@H](O)CC(=O)O[C@@H](C(C)C)C(=O)[C@H](C)C(=O)N[C@@H](CC(C)C)C(=O)N3CCC[C@H]3C(=O)N2C)cc1 (some centres not stated)	4.8 (≈ 4.09 nM)	157	1.5 (≈ 1.28 nM)	0.2	1	14.7	123	-1.1	18.7
